Where a chain is given by its changes, count along the chain named. The source made the active and inactive calls. The rule behind the calls is not given here.
How the values were obtained:
Substance-P receptor [1] = biological target: Substance-P receptor (Homo sapiens, UniProt P25103); assay: Noncompetitive inhibition of wild type human NK1 receptor expressed in HEK293 cells assessed as decrease in SP1-induced [3H]IP accumulation after 20 mins; format: cell-based
Neuromedin-K receptor [2] = biological target: T1, Neuromedin-K receptor (Homo sapiens, UniProt P29371); assay: Binding affinity to wild type human NK3 receptor
T1 sequence (P29371 whole entry): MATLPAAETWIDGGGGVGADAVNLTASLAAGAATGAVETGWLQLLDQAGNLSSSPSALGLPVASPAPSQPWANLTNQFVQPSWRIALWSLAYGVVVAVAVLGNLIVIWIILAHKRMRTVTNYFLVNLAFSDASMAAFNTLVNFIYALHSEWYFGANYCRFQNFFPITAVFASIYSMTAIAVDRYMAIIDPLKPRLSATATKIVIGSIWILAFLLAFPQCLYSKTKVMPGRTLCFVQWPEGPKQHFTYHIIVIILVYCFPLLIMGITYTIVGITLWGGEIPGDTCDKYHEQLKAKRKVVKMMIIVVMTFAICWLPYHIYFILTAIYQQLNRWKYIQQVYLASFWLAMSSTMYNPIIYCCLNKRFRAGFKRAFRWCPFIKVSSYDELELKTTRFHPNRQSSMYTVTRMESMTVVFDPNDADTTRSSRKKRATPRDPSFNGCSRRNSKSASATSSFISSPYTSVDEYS

HEK293 = assay: Selectivity ratio of Ki for wild type human NK3 receptor expressed in HEK293 cells to Ki for human NK3 Y315F6.51 mutant expressed in HEK293 cells; format: cell-based
Neuromedin-K receptor [3] = biological target: Neuromedin-K receptor (Homo sapiens, UniProt P29371, Y315F); assay: Displacement of radioligand [3H]osanetant at human NK3 Y315F6.51 mutant expressed in HEK293 cells; format: cell-based
Sequence of Neuromedin-K receptor (Homo sapiens, UniProt P29371, Y315F) (P29371 whole entry Y315F): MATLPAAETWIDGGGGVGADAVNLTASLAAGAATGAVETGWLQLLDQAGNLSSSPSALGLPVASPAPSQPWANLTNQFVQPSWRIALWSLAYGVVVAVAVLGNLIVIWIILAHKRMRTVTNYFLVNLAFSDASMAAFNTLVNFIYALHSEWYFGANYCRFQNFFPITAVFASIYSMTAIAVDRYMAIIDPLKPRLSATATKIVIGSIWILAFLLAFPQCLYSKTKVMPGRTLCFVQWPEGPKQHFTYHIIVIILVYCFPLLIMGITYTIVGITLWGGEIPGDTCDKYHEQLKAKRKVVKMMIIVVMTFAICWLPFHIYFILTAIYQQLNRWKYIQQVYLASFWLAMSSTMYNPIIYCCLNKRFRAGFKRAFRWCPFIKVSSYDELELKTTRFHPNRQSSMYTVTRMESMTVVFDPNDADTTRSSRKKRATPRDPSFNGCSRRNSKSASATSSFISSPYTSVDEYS

Substance-P receptor [4] = biological target: Substance-P receptor (Homo sapiens, UniProt P25103, F264Y); assay: Displacement of radioligand [3H]SP from human NK1 F264Y6.51 mutant expressed in HEK293 cells; format: cell-based
Sequence of Substance-P receptor (Homo sapiens, UniProt P25103, F264Y) (P25103 whole entry F264Y): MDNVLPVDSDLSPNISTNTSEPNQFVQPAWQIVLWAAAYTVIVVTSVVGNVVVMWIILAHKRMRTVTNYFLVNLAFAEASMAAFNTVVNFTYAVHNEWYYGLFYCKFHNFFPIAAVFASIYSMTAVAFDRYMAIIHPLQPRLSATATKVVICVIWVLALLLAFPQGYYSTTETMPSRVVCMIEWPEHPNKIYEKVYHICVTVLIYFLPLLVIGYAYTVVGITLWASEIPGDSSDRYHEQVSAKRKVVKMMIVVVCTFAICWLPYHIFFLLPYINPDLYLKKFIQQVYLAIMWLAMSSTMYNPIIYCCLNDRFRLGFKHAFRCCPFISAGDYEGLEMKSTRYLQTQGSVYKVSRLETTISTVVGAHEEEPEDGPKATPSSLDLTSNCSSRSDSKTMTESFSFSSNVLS
Procedure, shortened: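 Membranes from transiently transfected HEK293 cells, 2.5 μg protein/well, in 50 mM HEPES pH 7.4 with 3 mM MnCl2, phosphoramidon, leupeptin and 0.04% BSA. 10 competitor concentrations (0.0003–10 μM), 90 min at rt. Nonspecific binding with 10 μM NK1 antagonist. Filtration, then scintillation counting. Ki by Cheng–Prusoff. Three experiments, each in duplicate.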

[5] = test system: T2, Neuromedin-K receptor (Homo sapiens), P29371 [H316W]; assay: Antagonist activity at human NK3 H316W6.52 mutant expressed in HEK293 cells assessed as decrease in [MePhe7]NKB-induced [3H]IP accumulation after 20 mins; format: functional, cell-based
T2 sequence (whole entry): T1 sequence (P29371 whole entry) with H316W
Procedure, shortened: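 HEK293 cells transiently expressing human NK3 WT or mutant, labeled with myo-[³H]inositol in LiCl buffer. Antagonist preincubated 20 min at 37 °C, then [MePhe⁷]NKB (0.01 nM–1 μM) added for 45 min at 37 °C. [³H]IP read by SPA beads. Schild analysis of EC50 shift and Emax depression across increasing antagonist concentrations gives pA2, slope and mode of antagonism.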

Sequence of Substance-P receptor (Homo sapiens, UniProt P25103) (P25103 whole entry): as the sequence (P25103 whole entry F264Y) above, with Y264F counted along it

inhibition (Substance-P receptor [1]): Active
Ki (Neuromedin-K receptor [2]): 2.9 nM
Ki (Neuromedin-K receptor [3]): 0.7 nM
Ki (Substance-P receptor [4]): 1.1 nM
Activity [5]: inactive
SMILES: Cc1cc(F)ccc1-c1cc(N2CC[C@H](O)[C@H]2CO)ncc1N(C)C(=O)C(C)(C)c1cc(C(F)(F)F)cc(C(F)(F)F)c1
Ratio Ki (HEK293): 4.1

Source: ChEMBL document CHEMBL2203099, “Identification of a crucial amino acid in the helix position 6.51 of human tachykinin neurokinin 1 and 3 receptors contributing to the insurmountable mode of antagonism by dual NK₁/NK₃ antagonists” (J Med Chem, 2012)
